Compounds with a hit are over-represented: about 5.3% of the library has one in this group of screens.
Plk1 PBD FP = inhibitors of human Plk1 polo box domain binding; P53350; Plk1 PBD phosphopeptide binding, fluorescence polarization; inhibition, %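 (tested at about 20 µM)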; 97,000 tested, 0.13% active; in the data active = inhibition above about 34%, passing the limit was not always enough
HIV Rev-RRE inh = HIV Rev-RRE protein-RNA interaction inhibition. inhibition, % at 8 µM. Rev peptide-RRE RNA binding, FRET. 97,000 tested, 0.79% active. P05866;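 active = inhibition above the screen-wide mean plus 3 SD, cut at about 35% in these data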;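 note: 0% = median DMSO wells and 100% = median Neomycin B control wells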
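Probe or stimulus: fluorescein-Rev peptide as binding partner; assay system: Cy5-tagged RRE RNA duplex with fluorescein-tagged Rev peptide; timing: 5 min compound–RNA preincubation, then 15 min with peptide, 25 °C; medium: HEPES pH 7.5 buffer with KCl, MgCl2, NaCl and EDTA; signal: fluorescein-to-Cy5 FRET, 480 nm excitation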
FAK inh = blocks human focal adhesion kinase activity | 97,000 tested, 0.84% active | inhibition, %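 (tested at 7 µM)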 | Q05397 | biochemical FAK kinase activity assay;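 note: 0% = DMSO and 100% = reference compound high control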
Cav3 T inh = inhibitors of human Cav3.2 T-type calcium channel | Cav3.2-expressing cells, Fluo-4 calcium fluorescence FDSS; active compounds read low | B-score at 10 µM | 100,000 tested, 4% active | AID 449739;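 active = single-dose well whose peak fluorescence ratio is a statistical outlier from its plate by either plate-standardised score or position-corrected B-score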
EphB4 antag = antagonists of human EphB4-ephrin-B2 interaction; 97,000 tested, 0.15% active; inhibition, % at 7 µM; P54760; EphB4 LBD / TNYL-RAW-Alexa532 peptide, fluorescence polarization;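 active = inhibition above the screen-wide mean inhibition plus 3 SD, cut at about 15% in these data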;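 note: 0% = DMSO wells and 100% = excess unlabeled TNYL-RAW peptide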
Target sequence (P54760 whole entry, looked up, the tested form may be a part): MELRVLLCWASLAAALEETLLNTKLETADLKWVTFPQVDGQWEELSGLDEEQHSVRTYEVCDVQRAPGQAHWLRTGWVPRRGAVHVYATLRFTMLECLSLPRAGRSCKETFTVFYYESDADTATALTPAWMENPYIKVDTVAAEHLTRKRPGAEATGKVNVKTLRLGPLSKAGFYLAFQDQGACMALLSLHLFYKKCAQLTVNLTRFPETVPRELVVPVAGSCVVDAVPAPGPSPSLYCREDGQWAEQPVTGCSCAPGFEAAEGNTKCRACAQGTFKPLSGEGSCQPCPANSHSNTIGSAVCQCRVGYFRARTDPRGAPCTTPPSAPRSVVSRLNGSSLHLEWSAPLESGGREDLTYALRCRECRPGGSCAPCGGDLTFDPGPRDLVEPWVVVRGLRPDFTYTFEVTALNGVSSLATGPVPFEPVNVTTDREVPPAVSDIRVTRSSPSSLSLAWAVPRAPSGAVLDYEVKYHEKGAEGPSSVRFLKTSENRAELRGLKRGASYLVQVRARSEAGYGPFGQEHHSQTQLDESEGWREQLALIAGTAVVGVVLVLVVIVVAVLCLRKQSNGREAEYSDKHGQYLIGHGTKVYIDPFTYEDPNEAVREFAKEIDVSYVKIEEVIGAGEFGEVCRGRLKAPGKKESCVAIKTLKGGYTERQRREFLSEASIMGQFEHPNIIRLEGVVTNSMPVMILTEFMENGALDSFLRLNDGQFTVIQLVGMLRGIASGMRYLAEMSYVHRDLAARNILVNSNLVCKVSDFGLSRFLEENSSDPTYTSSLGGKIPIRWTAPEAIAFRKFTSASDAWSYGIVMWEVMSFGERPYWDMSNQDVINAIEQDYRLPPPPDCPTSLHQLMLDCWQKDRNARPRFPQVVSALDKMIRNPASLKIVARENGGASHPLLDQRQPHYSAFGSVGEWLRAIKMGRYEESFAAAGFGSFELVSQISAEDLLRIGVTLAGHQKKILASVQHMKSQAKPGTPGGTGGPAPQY
PLK1 kinase inh = PLK1 (human) kinase inhibition | P53350 | recombinant PLK1 kinase, TR-FRET peptide phosphorylation | inhibition, % at 10 µM | 97,000 tested, 0.53% active | AID 619;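 active = inhibition of 50% or more in the single-concentration screen; inactive = inhibition below 50%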;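 note: 0% = DMSO max control and 100% = H-89 dihydrochloride min control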
FAK inh conf = confirmation of human focal adhesion kinase (FAK) inhibitors | shares compounds with FAK inh | FAK kinase biochemical inhibition assay | inhibition, % at 7 µM | 750 tested, 28% active
Active calls of the source: *; . = no result given. Cut-off read from the data, not from the text of the source, unless noted: active = inhibition above about 19%; inactive = the rest.

SMILES	Plk1 PBD FP	HIV Rev-RRE inh	FAK inh	Cav3 T inh	EphB4 antag	PLK1 kinase inh	FAK inh conf
CN(C)S(=O)(=O)c1cc([N+](=O)[O-])ccc1N1CCCCCC1	13.6	3.5	3.5	-2.76	-6.0	-8.0	.
CCCCNC(=O)CSc1nnc(Cc2ccccc2)n1CC	17.1	2.4	-1.5	0.188	7.1	-13.5	.
COP1(=O)C=C[C@H](N(Cc2ccccc2)S(=O)(=O)c2ccccc2[N+](=O)[O-])[C@@H](C)O1 (some centres undefined)	.	.	.	0.423	.	.	.
COc1ccc(OC)c(NC(=O)CSc2nnc(Cc3cccn3C)n2-c2ccc(F)cc2)c1	-9.6	-2.2	2.7	-2.49	-9.0	-9.0	.
Cc1ccc(NC(=O)CN2C(=O)S/C(=C/c3ccc(-c4cc(C(=O)O)ccc4C)o3)C2=O)cc1C	19.5	10.6	75.1*	-2.67	11.3	11.4	18.6
COc1cc(-c2cc(=O)c3c(O)c(OC)c(OC)c(O)c3o2)ccc1O	.	.	.	1.34	.	.	.
O=C1NC(=O)[C@@H]2C3c4ccccc4C=CN3[C@H](C(=O)c3cccs3)[C@H]12 (some centres undefined)	-15.0	35.3	20.4*	-1.07	-9.3	-6.0	11.6
CCCCOc1ccc(-c2nnn(CC(=O)Nc3ncc(CC(=O)OCC)s3)n2)cc1	8.1	6.2	-2.0	-2.36	3.9	-3.0	.
C[N+]1(C)CCC(=C2c3ccccc3CC(=O)c3sccc32)CC1	-6.8	6.8	27.4*	-0.104	5.0	-8.7	-0.8
Cc1ccc(N=C2CCCN2Cc2ccccc2)c(C#N)c1	1.7	11.1	0.6	-1.38	-5.4	20.5	.
O=C(CN1CCN(S(=O)(=O)c2ccc(Cl)cc2)CC1)Nc1ccc2c(c1)OCO2	14.3	8.3	-0.2	-2.99	2.7	-10.9	.
CC(C)OCCCn1c(=N)c(C(N)=S)cc2c(=O)n3ccccc3nc21	-31.7	65.7*	32.2*	0.024	-4.4	19.6	6.1
COc1ccc(-c2oc3ncn(CCN4CCOCC4)c(=N)c3c2-c2ccc(OC)cc2)cc1	3.4	5.4	19.6*	-0.449	6.3	-6.5	1.1
c1ccc2c3c([nH]c2c1)-c1[nH]ncc1CC3	23.6	1.9	42.2*	1.27	-1.3	-16.7	20.2*
CCc1ccc2nc(SCC(=O)N(CC)CC)c(C#N)cc2c1	25.3	6.2	40.7*	0.21	-1.1	-9.5	27.1*
COc1ccc(Oc2nc(SC)nc3ccccc23)cc1	-3.0	13.8	7.2	-0.0144	2.5	-7.9	.
O=C(NC1CCCC1)c1ccc2nc(-c3ccco3)c(-c3ccco3)nc2c1	36.8	2.4	19.2*	.	-2.5	3.9	2.6
COc1ccc(C(=O)COC(=O)[C@H](C)Nc2ccc(C(F)(F)F)cc2[N+](=O)[O-])cc1	-4.3	16.3	-2.5	-1.05	1.0	-44.0	.
COc1ccc(-c2oc3ncnc(NCCCN4CCOCC4)c3c2-c2ccc(OC)cc2)cc1	-9.5	8.5	34.4*	0.0359	5.3	10.9	8.7

Screens deposited in PubChem BioAssay by several laboratories.
